Reference: ChEMBL document CHEMBL3351242, “Tetrahydroxanthene-1,3(2H)-dione derivatives from Uvaria valderramensis” (2014)
Values after ≈ are worked out from the molar mass of the structure shown. Active and inactive are the calls of the source. No cut-off for these calls is given here.

Experiments:
Format in all cases: functional
[1] = tested on: Mycobacterium tuberculosis; assay: Antitubercular activity against Mycobacterium tuberculosis H37Rv by MABA assay
Outline: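 Microplate Alamar Blue assay on the H37Rv strain, with rifampin, isoniazid and streptomycin as positive drug controls; values reported as MIC in μg/mL.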

HUVEC = assay: Cytotoxicity against HUVEC; details: Homo sapiens
Outline: (§1)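 Growth inhibition measured colorimetrically with CellTiter-Blue and MTT read-outs, with imatinib as reference drug; values reported as GI50 in μg/mL.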

K562 = assay: Cytotoxicity against human K562 cells; outline: as §1
HeLa = assay: Cytotoxicity against human HeLa cells; outline: as §1

SMILES	MIC [1]	GI50 (HUVEC) [µg/mL]	GI50 (K562) [µg/mL]	CC50 (HeLa) [µg/mL]
COc1ccc2c(c1)C[C@]1(OC)C(=O)/C(=C(O)/C=C/c3ccccc3)C(=O)C[C@@]1(OC)O2	10 µg/mL (≈ 22.9 µM)	–	–	–
CC(=O)O[C@@H]1C(=O)C=COC=C1COC(=O)c1ccccc1	32 µg/mL (≈ 106 µM)	5.4 (≈ 17.9 µM)	1.4 (≈ 4.63 µM)	–
COc1ccc2c(c1)C[C@]1(O)C(=O)/C(=C(O)/C=C/c3ccccc3)C(=O)C[C@@]1(OC)O2 (relative stereo)	inactive	–	–	–
COc1ccc(C[C@H]2c3cc(O)c(OC)cc3CCN2C)cc1O [(S)-RETICULINE]	32 µg/mL (≈ 97.1 µM)	–	–	–
COc1cccc2c1C(=O)c1c(O)c3c(c(O)c1C2=O)C[C@@](O)(C(=O)CO)C[C@@H]3O[C@H]1C[C@H](N)[C@H](O)[C@H](C)O1 [DOXORUBICIN]	–	0.1 (≈ 0.184 µM)	1 (≈ 1.84 µM)	2 (≈ 3.68 µM)
Cc1ccc(NC(=O)c2ccc(CN3CCN(C)CC3)cc2)cc1Nc1nccc(-c2cccnc2)n1 [IMATINIB]	–	> 10	0.1 (≈ 0.203 µM)	> 10
NNC(=O)c1ccncc1 [ISONIAZID]	0.63 µg/mL (≈ 4.59 µM)	–	–	–
CO[C@H]1/C=C/O[C@@]2(C)Oc3c(C)c(O)c4c(O)c(c(/C=N/N5CCN(C)CC5)c(O)c4c3C2=O)NC(=O)/C(C)=C\C=C\[C@H](C)[C@H](O)[C@@H](C)[C@@H](O)[C@@H](C)[C@H](OC(C)=O)[C@@H]1C [RIFAMPIN]	0.15 µg/mL (≈ 0.182 µM)	–	–	–
CN[C@@H]1[C@H](O[C@H]2[C@H](O[C@H]3[C@H](O)[C@@H](O)[C@H](N=C(N)N)[C@@H](O)[C@@H]3N=C(N)N)O[C@@H](C)[C@]2(O)C=O)O[C@@H](CO)[C@H](O)[C@H]1O [STREPTOMYCIN]	0.83 µg/mL (≈ 1.43 µM)	–	–	–
